# Reference: ChEMBL document CHEMBL1833919, “Does the combination of optimal substitutions at the C²-, N⁵- and N⁸-positions of the pyrazolo-triazolo-pyrimidine scaffold guarantee selective modulation of the human A₃ adenosine receptors?” (Bioorg Med Chem, 2011)
# What was measured:
# Adenosine receptor A1 = target: T1, Adenosine receptor A1 (Homo sapiens, UniProt P30542); test: Displacement of [3H]CCPA from human recombinant adenosine A1 receptor expressed in CHO cells after 3 hrs; type: cell-based
# T1 sequence (P30542 whole entry): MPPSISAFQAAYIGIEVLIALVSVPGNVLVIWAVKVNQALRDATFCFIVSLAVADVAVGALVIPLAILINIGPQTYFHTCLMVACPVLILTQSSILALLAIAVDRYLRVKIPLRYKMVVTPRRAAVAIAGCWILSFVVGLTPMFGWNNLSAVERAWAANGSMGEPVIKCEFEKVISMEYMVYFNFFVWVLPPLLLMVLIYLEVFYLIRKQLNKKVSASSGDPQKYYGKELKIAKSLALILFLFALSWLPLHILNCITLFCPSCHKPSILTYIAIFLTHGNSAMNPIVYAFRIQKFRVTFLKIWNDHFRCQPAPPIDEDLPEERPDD
# How it was run: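 CHO membranes (two-step spin, stored -80 °C), 20 μg protein, incubated 3 h at 25 °C in 200 μL 50 mM Tris/HCl pH 7.4 with 1 nM [3H]CCPA, 0.2 U/mL adenosine deaminase and a range of test concentrations. Nonspecific binding with 1 mM theophylline. Filtration and scintillation counting. Ki by Cheng-Prusoff; n = 3-6, geometric means, 95% CI.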
# Adenosine receptor A2a = Adenosine receptor A2a (Homo sapiens, UniProt P29274); test: Displacement of [3H]NECA from human recombinant adenosine 2A receptor expressed in CHO cells after 3 hrs; type: cell-based
# Adenosine receptor A2a, sequence (P29274 whole entry): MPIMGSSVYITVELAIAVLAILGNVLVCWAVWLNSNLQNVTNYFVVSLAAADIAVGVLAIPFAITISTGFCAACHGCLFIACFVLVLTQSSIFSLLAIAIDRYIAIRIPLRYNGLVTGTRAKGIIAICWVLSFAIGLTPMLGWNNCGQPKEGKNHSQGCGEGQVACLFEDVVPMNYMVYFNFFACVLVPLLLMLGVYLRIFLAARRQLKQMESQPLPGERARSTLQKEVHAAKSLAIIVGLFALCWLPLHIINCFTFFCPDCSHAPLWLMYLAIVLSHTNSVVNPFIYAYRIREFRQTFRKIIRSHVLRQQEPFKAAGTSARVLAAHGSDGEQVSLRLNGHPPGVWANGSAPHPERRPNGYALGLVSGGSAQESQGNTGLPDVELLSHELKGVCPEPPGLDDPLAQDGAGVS
# How it was run: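 Membranes at 50 μg protein, incubated 3 h at 25 °C in 50 mM Tris/HCl, 10 mM MgCl2, pH 7.4 with 30 nM [3H]NECA and varied test concentrations. 100 μM R-PIA defined nonspecific binding. Bound ligand separated on glass-fiber filters and counted. Ki by Cheng-Prusoff; n = 3-6, geometric means, 95% CI.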
# Adenosine receptor A2b = target: T2, Adenosine receptor A2b (Homo sapiens, UniProt P29275); test: Antagonist activity human recombinant adenosine 2B receptor expressed in CHO cells assessed as inhibition of NECA-stimulated adenylyl cyclase activity; type: functional, cell-based
# T2 sequence (P29275 whole entry): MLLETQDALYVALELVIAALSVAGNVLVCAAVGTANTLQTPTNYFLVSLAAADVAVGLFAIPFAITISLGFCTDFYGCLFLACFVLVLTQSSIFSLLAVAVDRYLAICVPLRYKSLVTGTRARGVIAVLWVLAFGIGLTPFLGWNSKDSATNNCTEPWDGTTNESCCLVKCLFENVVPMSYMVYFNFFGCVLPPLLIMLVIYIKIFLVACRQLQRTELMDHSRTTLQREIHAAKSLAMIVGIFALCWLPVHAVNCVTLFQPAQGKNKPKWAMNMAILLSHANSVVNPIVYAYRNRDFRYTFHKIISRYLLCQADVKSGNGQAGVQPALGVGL
# How it was run: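 Membranes from hA2B-expressing CHO cells, single 54,000g 30-min spin, resuspended in 50 mM Tris/HCl pH 7.4 and used at once. Incubated 20 min with about 150,000 cpm [α-32P]ATP, no EGTA or NaCl. IC50 from concentration-dependent inhibition of NECA-stimulated adenylyl cyclase, converted to Ki; n = 3-6, geometric means with 95% confidence limits.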
# Adenosine receptor A3 = target: T3, Adenosine receptor A3 (Homo sapiens, UniProt P0DMS8); test: Displacement of [3H]NECA from human recombinant adenosine A3 receptor expressed in CHO cells after 3 hrs; type: cell-based
# T3 sequence (P0DMS8 whole entry): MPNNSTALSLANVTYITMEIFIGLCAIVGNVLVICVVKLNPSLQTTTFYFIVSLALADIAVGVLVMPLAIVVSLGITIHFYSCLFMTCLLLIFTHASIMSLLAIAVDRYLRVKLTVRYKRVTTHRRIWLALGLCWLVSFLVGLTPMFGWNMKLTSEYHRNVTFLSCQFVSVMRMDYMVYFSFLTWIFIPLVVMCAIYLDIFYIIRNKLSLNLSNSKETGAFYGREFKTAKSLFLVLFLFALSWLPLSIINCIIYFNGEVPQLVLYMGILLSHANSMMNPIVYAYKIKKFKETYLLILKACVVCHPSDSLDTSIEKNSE
# How it was run: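 20 μg membrane protein in 50 mM Tris/HCl, 1 mM EDTA, 10 mM MgCl2, pH 8.25 with 10 nM [3H]NECA and test compound over a concentration range, 3 h at 25 °C. Nonspecific binding with 100 μM R-PIA. Filtration, then counting. Ki via Cheng-Prusoff; n = 3-6, geometric means with 95% CI.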
# [1] = target: Adenosine receptors; A1 & A3 (Homo sapiens) (UniProt P30542+P0DMS8); test: Selectivity ratio of Ki for human recombinant adenosine A1 receptor to Ki for human recombinant adenosine A3 receptor
# Homo sapiens = species: Homo sapiens; test: Selectivity ratio of Ki for human recombinant adenosine 2a receptor to Ki for human recombinant adenosine A3 receptor
Ki (Adenosine receptor A1) [µM],Ki (Adenosine receptor A2a) [µM],Ki (Adenosine receptor A2b) [µM],Ki (Adenosine receptor A3) [µM],Ratio Ki [1],Ratio Ki (Homo sapiens),SMILES
> 30,1.06,> 10,0.0053,> 5660,200,Cn1cc2c(nc(NC(=O)Nc3ccc(F)cc3)n3nc(-c4ccc(Cl)cc4)nc23)n1
> 100,6.93,> 10,0.304,> 329,22.8,Cn1cc2c(nc(N)n3nc(-c4ccc(C(F)(F)F)cc4)nc23)n1
> 100,> 100,> 10,0.0021,> 47600,> 47600,COc1ccc(NC(=O)Nc2nc3nn(C)cc3c3nc(-c4ccc(-c5ccccc5)cc4)nn23)cc1
0.232,0.571,> 30,0.00334,69.5,171,O=C(Cc1ccccc1)Nc1nc2nn(CCc3ccccc3)cc2c2nc(-c3ccc(F)cc3)nn12
0.932,3.09,> 30,–,110,364,O=C(Cc1ccccc1)Nc1nc2nn(CCc3ccccc3)cc2c2nc(-c3ccc(Cl)cc3)nn12
> 10,2.36,> 10,0.0025,> 4000,944,Cn1cc2c(nc(NC(=O)Nc3ccccc3)n3nc(-c4ccc(Br)cc4)nc23)n1
> 30,5.93,> 10,0.00172,> 17400,3450,Cn1cc2c(nc(NC(=O)Nc3ccc(F)cc3)n3nc(-c4ccc(Br)cc4)nc23)n1
4.42,> 30,> 10,0.00191,2310,> 15700,Cn1cc2c(nc(NC(=O)Nc3ccc(F)cc3)n3nc(-c4ccc(C(F)(F)F)cc4)nc23)n1
–,–,–,–,3710,2380,Cn1cc2c(nc(NC(=O)Nc3ccccc3)n3nc(-c4ccco4)nc23)n1
12.9,36,> 10,0.00344,3750,10500,Cn1cc2c(nc(NC(=O)Nc3ccccc3)n3nc(-c4ccc(C(F)(F)F)cc4)nc23)n1
0.395,4.04,> 30,0.0171,23.1,236,O=C(Nc1nc2nn(CCc3ccccc3)cc2c2nc(-c3ccc(F)cc3)nn12)c1ccccc1
> 10,8.4,> 10,0.00195,> 5130,4310,COc1ccc(NC(=O)Nc2nc3nn(C)cc3c3nc(-c4ccc(Br)cc4)nn23)cc1
> 100,> 100,> 10,0.00236,> 42400,> 42400,COc1ccc(NC(=O)Nc2nc3nn(C)cc3c3nc(-c4ccc(C(F)(F)F)cc4)nn23)cc1
> 30,> 30,> 10,0.0059,> 5090,> 5090,Cn1cc2c(nc(NC(=O)Nc3ccccc3)n3nc(-c4ccc(-c5ccccc5)cc4)nc23)n1
6.49,1.46,> 10,0.00133,4880,1100,COc1ccc(NC(=O)Nc2nc3nn(C)cc3c3nc(-c4ccc(Cl)cc4)nn23)cc1
–,–,–,0.045,2.67,1.33,O=C(Cc1ccccc1)Nc1nc2nn(CCc3ccccc3)cc2c2nc(-c3ccco3)nn12
0.221,19.4,> 30,0.0114,19.4,1700,O=C(Nc1nc2nn(CCc3ccccc3)cc2c2nc(-c3ccc(Cl)cc3)nn12)c1ccccc1
5.55,0.987,> 10,0.00171,3250,577,Cn1cc2c(nc(NC(=O)Nc3ccccc3)n3nc(-c4ccc(Cl)cc4)nc23)n1
> 10,> 10,> 10,> 10,–,–,O=C(Cc1ccccc1)Nc1nc2nn(CCc3ccccc3)cc2c2nc(-c3ccc(Br)cc3)nn12
> 100,> 100,> 10,0.00406,> 24600,> 24600,Cn1cc2c(nc(NC(=O)Nc3ccc(F)cc3)n3nc(-c4ccc(-c5ccccc5)cc4)nc23)n1
0.831,25.2,> 10,0.0289,28.8,872,COc1ccc(-c2nc3c4cn(CCc5ccccc5)nc4nc(NC(=O)c4ccccc4)n3n2)cc1
0.192,0.614,> 30,0.00302,63.6,203,O=C(Cc1ccccc1)Nc1nc2nn(CCc3ccccc3)cc2c2nc(-c3ccccc3)nn12
> 100,> 30,> 10,0.147,> 680,> 204,Cn1cc2c(nc(N)n3nc(-c4ccc(-c5ccccc5)cc4)nc23)n1
